Converted amounts (≈) assume the structure as drawn. The source made the active and inactive calls.
Experiments:
[1] = Protein binding in monkey plasma assessed as unbound fraction; type: ADME, cell-free, Macaca mulatta; conditions: rhesus monkey
[2] = Protein binding in rat plasma assessed as unbound fraction; type: ADME, cell-free
Rattus norvegicus [3] = test: Analgesic activity in Sprague-Dawley rat MIA-induced osteoarthritic pain model assessed as increase in paw withdrawal threshold at 3 mg/kg, po after 1 hr in presence of CB2 antagonist SR144528 by von Frey filaments assay; type: functional, organism-based
Rattus norvegicus [4] = test: Toxicity in Sprague-Dawley rat assessed as change in core body temperature up to 100 mg/kg, po measured after 60 mins by rectal probe method; type: organism-based; conditions: in vivo, 1 h
[5] = Protein binding in human plasma assessed as unbound fraction; type: ADME, cell-free
[6] = Ratio of drug level in brain to plasma in Sprague-Dawley rat at 3 mg/kg, po measured after 2 hrs; type: ADME, organism-based; conditions: brain and plasma, read-out: BPR
Rattus norvegicus [7] = test: Acute toxicity in Sprague-Dawley rat assessed as hematological changes at 30 to 300 mg/kg, po administered for 14 days measured during compound dosing; type: organism-based; conditions: in vivo, 336 h
Rattus norvegicus [8] = test: Analgesic activity in Sprague-Dawley rat MIA-induced osteoarthritic pain model assessed as increase in paw withdrawal threshold at 3 mg/kg, po after 1 hr in presence of CB2 antagonist […] by von Frey filaments assay; type: functional, organism-based
[9] = Protein binding in mouse plasma assessed as unbound fraction; type: ADME, cell-free
[10] = target: T1, Voltage-gated inwardly rectifying potassium channel KCNH2 (Homo sapiens, UniProt Q12809); test: Inhibition of human ERG by patch-clamp method
T1 sequence (Q12809 whole entry): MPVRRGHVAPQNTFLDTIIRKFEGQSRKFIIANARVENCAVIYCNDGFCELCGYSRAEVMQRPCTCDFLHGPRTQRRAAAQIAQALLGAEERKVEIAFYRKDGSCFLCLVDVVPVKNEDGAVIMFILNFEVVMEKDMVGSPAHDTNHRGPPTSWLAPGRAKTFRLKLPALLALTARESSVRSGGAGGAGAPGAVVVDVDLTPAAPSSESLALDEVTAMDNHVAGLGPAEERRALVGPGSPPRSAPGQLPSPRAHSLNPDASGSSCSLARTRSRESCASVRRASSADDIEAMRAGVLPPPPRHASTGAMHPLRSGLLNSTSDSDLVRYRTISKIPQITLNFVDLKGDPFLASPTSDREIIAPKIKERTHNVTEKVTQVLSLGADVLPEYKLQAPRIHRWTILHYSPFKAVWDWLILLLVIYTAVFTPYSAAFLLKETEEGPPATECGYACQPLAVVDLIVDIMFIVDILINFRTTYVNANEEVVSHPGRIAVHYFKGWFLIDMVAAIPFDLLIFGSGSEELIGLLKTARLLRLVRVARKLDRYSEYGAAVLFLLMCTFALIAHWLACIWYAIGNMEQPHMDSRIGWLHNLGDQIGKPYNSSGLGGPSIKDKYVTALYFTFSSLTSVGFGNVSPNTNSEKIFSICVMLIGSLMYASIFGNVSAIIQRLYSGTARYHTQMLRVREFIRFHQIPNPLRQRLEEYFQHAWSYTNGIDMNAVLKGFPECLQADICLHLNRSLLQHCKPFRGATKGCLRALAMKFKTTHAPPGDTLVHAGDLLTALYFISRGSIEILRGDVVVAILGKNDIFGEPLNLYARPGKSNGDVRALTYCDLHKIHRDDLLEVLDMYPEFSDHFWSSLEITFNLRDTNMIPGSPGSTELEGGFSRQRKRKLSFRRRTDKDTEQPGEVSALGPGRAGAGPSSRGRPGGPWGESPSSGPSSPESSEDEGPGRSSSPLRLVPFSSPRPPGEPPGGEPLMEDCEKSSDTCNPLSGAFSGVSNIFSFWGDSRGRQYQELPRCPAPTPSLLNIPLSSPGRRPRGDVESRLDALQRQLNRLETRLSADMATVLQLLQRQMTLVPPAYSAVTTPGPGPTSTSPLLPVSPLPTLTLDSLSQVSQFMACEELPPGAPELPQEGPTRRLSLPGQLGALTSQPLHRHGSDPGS

Cytochrome P450 2D6 = Cytochrome P450 2D6 (Homo sapiens, UniProt P10635); test: Inhibition of CYP2D6 (unknown origin); type: ADME
Cytochrome P450 2D6, sequence (P10635 whole entry): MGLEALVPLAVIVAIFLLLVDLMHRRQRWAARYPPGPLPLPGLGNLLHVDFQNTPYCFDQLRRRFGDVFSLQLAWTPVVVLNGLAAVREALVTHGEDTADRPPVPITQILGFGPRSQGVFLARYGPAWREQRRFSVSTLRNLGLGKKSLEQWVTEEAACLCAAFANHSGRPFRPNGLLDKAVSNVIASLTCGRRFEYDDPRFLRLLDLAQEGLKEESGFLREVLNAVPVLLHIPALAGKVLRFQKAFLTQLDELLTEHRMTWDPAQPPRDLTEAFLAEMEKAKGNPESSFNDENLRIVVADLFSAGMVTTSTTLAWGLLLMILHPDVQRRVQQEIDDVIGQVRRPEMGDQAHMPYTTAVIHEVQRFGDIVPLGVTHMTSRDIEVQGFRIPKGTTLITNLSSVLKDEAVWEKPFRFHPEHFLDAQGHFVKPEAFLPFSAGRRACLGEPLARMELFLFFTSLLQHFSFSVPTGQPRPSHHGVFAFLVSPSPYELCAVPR

[11] = Half life in rat liver microsomes; type: ADME, microsome
[12] = target: T2, Cannabinoid receptor 2 (Rattus norvegicus) (UniProt Q9QZN9); test: Agonist activity at recombinant rat CB2 receptor expressed in HEK293 cells assessed as increase in beta arrestin recruitment measured after 2 to 3 hrs by PathHunter assay relative to CP55940; type: functional, cell-based
T2 sequence (whole entry): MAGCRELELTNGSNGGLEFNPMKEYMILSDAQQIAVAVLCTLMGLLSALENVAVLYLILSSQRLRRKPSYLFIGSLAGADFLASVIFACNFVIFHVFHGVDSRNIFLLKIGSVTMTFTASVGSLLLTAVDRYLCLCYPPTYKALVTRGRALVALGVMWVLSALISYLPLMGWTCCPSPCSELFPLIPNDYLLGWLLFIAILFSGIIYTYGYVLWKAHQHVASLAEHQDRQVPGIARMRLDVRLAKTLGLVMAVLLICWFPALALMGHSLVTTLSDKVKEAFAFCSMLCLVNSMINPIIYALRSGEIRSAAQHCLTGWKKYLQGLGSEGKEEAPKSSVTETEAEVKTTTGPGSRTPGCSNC
Method in brief: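 Beta-arrestin recruitment EC50 is the mean of three or more independent experiments (logSD < 0.4). Intrinsic activity (Emax) is expressed relative to CP-55,940 set at 100.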

Salmonella typhimurium [13] = test: Mutagenicity in Salmonella typhimurium in presence of liver S9 fraction by Ames test; type: toxicity, organism-based; conditions: salmonella enterica subsp. enterica serovar typhimurium
[14] = target: T1, Voltage-gated inwardly rectifying potassium channel KCNH2; test: Inhibition of [3H]-astemizole binding to human ERG
[15] = Stability of the compound; type: physicochemical
HepG2 = test: Cytotoxicity against human HepG2 cells up to 1000 uM; type: cell-based
Method in brief: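 Essential Cell Function panel in live HepG2 cells, measuring several cellular parameters.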

Rattus norvegicus [16] = test: Analgesic activity in Sprague-Dawley rat MIA-induced osteoarthritic pain model assessed as increase in paw withdrawal threshold at 3 mg/kg, ip administered twice daily for 5 days measured 1 hr post dose at 1 day interval for 5 days during compound dosing; type: functional, organism-based
Method in brief: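 Rats with MIA-induced late-phase hypersensitivity were dosed IP twice daily for 5 days. Von Frey paw withdrawal thresholds were measured 1 h after the morning dose on days 1, 3 and 5.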

Salmonella typhimurium [17] = test: Mutagenicity in Salmonella typhimurium in absence of liver S9 fraction by Ames test; type: toxicity, organism-based; conditions: salmonella enterica subsp. enterica serovar typhimurium
Rattus norvegicus [18] = test: Analgesic activity in Sprague-Dawley rat MIA-induced osteoarthritic pain model assessed as increase in paw withdrawal threshold at 3 mg/kg, po after 1 hr in presence of CB1 antagonist rimonabant by von Frey filaments assay; type: functional, organism-based
[19] = Protein binding in dog plasma assessed as unbound fraction; type: ADME, cell-free, Canis lupus familiaris
Rattus norvegicus [20] = test: Analgesic activity in po dosed Sprague-Dawley rat MIA-induced osteoarthritic pain model assessed as increase in paw withdrawal threshold after 1 hr by von Frey filaments assay; type: functional
Method in brief: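 Von Frey paw withdrawal thresholds were read 1 h post-dose to assess late-phase hypersensitivity. ED50 was derived from the dose-response.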

Cytochrome P450 2C19 = Cytochrome P450 2C19 (Homo sapiens, UniProt P33261); test: Inhibition of CYP2C19 (unknown origin); type: ADME
Cytochrome P450 2C19, sequence (P33261 whole entry): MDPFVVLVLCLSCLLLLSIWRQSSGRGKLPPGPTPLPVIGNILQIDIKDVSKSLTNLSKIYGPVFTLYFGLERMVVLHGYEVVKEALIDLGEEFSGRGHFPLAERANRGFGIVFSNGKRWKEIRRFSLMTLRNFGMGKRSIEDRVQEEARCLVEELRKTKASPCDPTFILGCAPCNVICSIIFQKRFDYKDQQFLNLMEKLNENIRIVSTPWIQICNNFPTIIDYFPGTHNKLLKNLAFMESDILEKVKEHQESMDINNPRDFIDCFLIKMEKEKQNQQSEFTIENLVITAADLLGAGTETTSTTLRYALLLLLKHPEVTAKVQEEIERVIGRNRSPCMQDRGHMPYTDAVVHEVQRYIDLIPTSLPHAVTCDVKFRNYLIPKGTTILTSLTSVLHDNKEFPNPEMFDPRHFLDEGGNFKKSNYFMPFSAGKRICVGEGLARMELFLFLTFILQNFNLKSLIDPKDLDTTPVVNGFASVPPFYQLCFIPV

Rattus norvegicus [21] = test: Acute toxicity in Sprague-Dawley rat assessed as lethargy at 300 mg/kg, po administered for 14 days measured on day 2 to 14 during compound dosing; type: organism-based; conditions: in vivo, 336 h
Method in brief: (§1)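 Male and female Sprague-Dawley rats in a 14-day dose-range-finding toxicity study with oral dose groups of 0, 30, 100 and 300 mg/kg. Animals were watched for clinical signs such as lethargy over the dosing period.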

Rattus norvegicus [22] = test: Acute toxicity in Sprague-Dawley rat assessed as lethargy at 300 mg/kg, po administered for 14 days measured on day 1 during compound dosing; type: organism-based; conditions: in vivo, 336 h; method in brief: as §1
Rattus norvegicus [23] = test: Inhibition of paw withdrawal threshold in Sprague-Dawley rat MIA-induced osteoarthritic pain model at 10 mg/kg, po measured up to 4 hrs; type: organism-based; conditions: in vivo
Cannabinoid receptor 2 [24] = target: Cannabinoid receptor 2 (Homo sapiens, UniProt P34972); test: Agonist activity at recombinant human CB2 receptor expressed in HEK293 cells assessed as increase in beta arrestin recruitment measured after 2 to 3 hrs by PathHunter assay relative to CP55940; type: functional, cell-based
Cannabinoid receptor 2 (Homo sapiens, UniProt P34972), sequence (P34972 whole entry): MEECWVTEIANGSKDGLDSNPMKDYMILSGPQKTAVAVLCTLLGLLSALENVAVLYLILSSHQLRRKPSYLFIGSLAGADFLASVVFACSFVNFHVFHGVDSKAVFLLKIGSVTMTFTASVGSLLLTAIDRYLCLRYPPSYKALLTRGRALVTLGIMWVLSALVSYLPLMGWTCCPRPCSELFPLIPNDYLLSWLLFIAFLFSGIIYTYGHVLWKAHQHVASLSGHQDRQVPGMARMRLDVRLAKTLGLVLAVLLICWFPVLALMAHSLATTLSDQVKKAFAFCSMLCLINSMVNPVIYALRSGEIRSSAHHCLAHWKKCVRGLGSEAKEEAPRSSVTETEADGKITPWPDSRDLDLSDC

Cannabinoid receptor 2 [25] = target: T3, Cannabinoid receptor 2 (Rattus norvegicus, UniProt Q9QZN9); test: Agonist activity at recombinant rat CB2 receptor expressed in HEK293 cells assessed as increase in beta arrestin recruitment measured after 2 to 3 hrs by PathHunter assay; type: functional, cell-based
T3 sequence (Q9QZN9 whole entry): T2 sequence (whole entry)

Cannabinoid receptor 1 = Cannabinoid receptor 1 (Rattus norvegicus, UniProt P20272); test: Agonist activity at recombinant rat CB1 receptor expressed in HEK293 cells assessed as increase in beta arrestin recruitment measured after 2 to 3 hrs by PathHunter assay; type: functional, cell-based
Cannabinoid receptor 1, sequence (P20272 whole entry): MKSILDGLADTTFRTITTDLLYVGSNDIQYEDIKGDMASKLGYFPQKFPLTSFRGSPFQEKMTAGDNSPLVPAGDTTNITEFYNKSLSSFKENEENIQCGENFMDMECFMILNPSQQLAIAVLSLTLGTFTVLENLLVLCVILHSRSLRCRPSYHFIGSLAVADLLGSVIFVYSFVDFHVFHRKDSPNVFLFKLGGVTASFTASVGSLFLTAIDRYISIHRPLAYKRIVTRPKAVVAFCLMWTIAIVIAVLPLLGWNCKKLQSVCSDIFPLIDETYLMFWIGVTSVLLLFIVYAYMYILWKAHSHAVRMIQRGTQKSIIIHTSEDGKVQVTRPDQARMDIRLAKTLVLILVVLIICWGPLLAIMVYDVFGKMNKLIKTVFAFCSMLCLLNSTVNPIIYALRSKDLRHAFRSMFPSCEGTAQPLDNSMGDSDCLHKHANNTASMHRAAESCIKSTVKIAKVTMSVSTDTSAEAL

Rattus norvegicus [26] = test: Analgesic activity in Sprague-Dawley rat MIA-induced osteoarthritic pain model assessed as increase in paw withdrawal threshold at 3 mg/kg, po after 1 hr in presence of CB2 inverse agonist AR401733 by von Frey filaments assay; type: functional, organism-based
[27] = Half life in human liver microsomes; type: ADME, microsome
Cytochrome P450 1A2 = target: T4, Cytochrome P450 1A2 (Homo sapiens, UniProt P05177); test: Inhibition of CYP1A2 (unknown origin); type: ADME
T4 sequence (P05177 whole entry): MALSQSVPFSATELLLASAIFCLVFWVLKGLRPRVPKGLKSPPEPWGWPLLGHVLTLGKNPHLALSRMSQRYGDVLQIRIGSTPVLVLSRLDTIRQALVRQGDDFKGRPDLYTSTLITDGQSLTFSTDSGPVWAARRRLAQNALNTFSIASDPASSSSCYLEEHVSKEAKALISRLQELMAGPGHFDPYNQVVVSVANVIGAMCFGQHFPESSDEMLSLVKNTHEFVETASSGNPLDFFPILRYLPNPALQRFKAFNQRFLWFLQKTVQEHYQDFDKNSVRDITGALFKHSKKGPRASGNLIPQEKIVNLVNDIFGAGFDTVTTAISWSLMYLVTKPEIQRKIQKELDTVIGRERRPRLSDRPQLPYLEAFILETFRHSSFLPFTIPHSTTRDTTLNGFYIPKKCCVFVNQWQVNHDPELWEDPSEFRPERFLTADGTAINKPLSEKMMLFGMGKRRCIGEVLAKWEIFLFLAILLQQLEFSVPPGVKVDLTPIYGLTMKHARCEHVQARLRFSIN

[28] = target: T2, Cannabinoid receptor 2 (Rattus norvegicus); test: Induction of recombinant HA-tagged rat CB2 receptor internalization expressed in CHOK1 cells at 10 uM measured after 1 hr by time-resolved flow cytometry relative to CP55940; type: functional, cell-based
Rattus norvegicus [29] = test: Acute toxicity in Sprague-Dawley rat assessed as histopathological abnormalities at 30 to 300 mg/kg, po administered for 14 days measured during compound dosing; type: organism-based; conditions: in vivo, 336 h
Cytochrome P450 3A4 = Cytochrome P450 3A4 (Homo sapiens, UniProt P08684); test: Inhibition of CYP3A4 (unknown origin); type: ADME
Cytochrome P450 3A4, sequence (P08684 whole entry): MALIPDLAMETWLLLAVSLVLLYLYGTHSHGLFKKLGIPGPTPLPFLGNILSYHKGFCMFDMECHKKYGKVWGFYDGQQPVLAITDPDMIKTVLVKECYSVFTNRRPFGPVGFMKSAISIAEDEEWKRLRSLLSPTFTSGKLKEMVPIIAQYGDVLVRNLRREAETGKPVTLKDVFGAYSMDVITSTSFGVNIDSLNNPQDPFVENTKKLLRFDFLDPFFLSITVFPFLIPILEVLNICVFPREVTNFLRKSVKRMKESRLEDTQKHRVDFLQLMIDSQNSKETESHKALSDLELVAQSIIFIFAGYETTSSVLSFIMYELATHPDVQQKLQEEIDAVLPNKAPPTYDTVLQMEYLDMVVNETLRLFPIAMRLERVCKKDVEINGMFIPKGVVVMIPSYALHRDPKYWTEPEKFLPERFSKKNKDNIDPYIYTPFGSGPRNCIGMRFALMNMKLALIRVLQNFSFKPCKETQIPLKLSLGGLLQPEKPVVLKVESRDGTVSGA

[30] = Half life in mouse liver microsomes; type: ADME, microsome
[31] = Aqueous solubility of the compound at pH 2 to 7 using solid samples; type: physicochemical; conditions: aqueous solution
Cytochrome P450 2C9 = Cytochrome P450 2C9 (Homo sapiens, UniProt P11712); test: Inhibition of CYP2C9 (unknown origin); type: ADME
Cytochrome P450 2C9, sequence (P11712 whole entry): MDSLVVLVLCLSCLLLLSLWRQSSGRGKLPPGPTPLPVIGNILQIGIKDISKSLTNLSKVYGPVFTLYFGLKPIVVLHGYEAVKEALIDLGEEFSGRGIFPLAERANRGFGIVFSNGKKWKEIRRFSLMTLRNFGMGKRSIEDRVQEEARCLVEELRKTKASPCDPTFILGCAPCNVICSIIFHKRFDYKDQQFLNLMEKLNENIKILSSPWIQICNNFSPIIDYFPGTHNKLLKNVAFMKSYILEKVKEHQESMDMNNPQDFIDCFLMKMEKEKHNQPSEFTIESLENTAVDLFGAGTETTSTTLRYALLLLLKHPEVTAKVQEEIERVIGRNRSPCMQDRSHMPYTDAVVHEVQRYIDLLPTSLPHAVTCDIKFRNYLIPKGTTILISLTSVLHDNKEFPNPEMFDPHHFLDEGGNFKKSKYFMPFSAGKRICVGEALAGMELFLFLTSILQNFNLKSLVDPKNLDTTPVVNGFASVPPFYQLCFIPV

Rattus norvegicus [32] = test: Toxicity in Sprague-Dawley rat MIA-induced osteoarthritic pain model assessed as induction of tachyphylaxis at 10 mg/kg, ip administered twice daily for 5 days measured 1 hr post dose at 1 day interval for 5 days during compound dosing; type: organism-based; conditions: in vivo
Method in brief: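 MIA-treated rats were dosed IP twice daily for 5 days. Reversal of hypersensitivity was measured by von Frey paw withdrawal threshold 1 h after the morning dose on days 1, 3 and 5. Morphine was given on the same regimen for comparison.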

Rattus norvegicus [33] = test: Analgesic activity in Sprague-Dawley rat MIA-induced osteoarthritic pain model assessed as increase in paw withdrawal threshold at 3 mg/kg, ip by von Frey filaments assay; type: functional, organism-based
Method in brief: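 Rat MIA osteoarthritis pain model, with analgesia read as von Frey paw withdrawal threshold. In blocking runs, 3 mg/kg IP agonist was combined with the CB2 antagonist AR401733 (10 mg/kg PO) or the CB1 antagonist rimonabant (10 mg/kg PO).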

## CC(C)(C)[C@@H](CO)NC(=O)c1nn(-c2c[n+]([O-])ccn2)c2c1C[C@@H]1C[C@H]21 [OLORINAB]
[1]
  fraction unbound: 0.1 to 0.2
[2]
  fraction unbound: 0.1 to 0.2
Rattus norvegicus [3]
  Activity: inactive
Rattus norvegicus [4]
  Activity: Non-Toxic
[5]
  fraction unbound: 0.1 to 0.2
[6]
  Kp at 2 h: 0.04
Rattus norvegicus [7]
  Activity: Non-Toxic
Rattus norvegicus [8]
  Activity: inactive
[9]
  fraction unbound: 0.1 to 0.2
[10]
  IC50: > 30 µM
Cytochrome P450 2D6
  IC50: > 50 µM
[11]
  half-life: > 1 h
[12]
  Emax: 100%
Salmonella typhimurium [13]
  Activity: Non-Toxic
[14]
  IC50: > 30 µM
[15]
  Stability: Stable
HepG2
  Activity: Non-Toxic
Rattus norvegicus [16]
  Activity: Active
Salmonella typhimurium [17]
  Activity: Non-Toxic
Rattus norvegicus [18]
  Activity: inactive
[19]
  fraction unbound: 0.1 to 0.2
Rattus norvegicus [20]
  ED50: 2.3 mg/kg
Cytochrome P450 2C19
  IC50: > 50 µM
Rattus norvegicus [21]
  Activity: Non-Toxic
Rattus norvegicus [22]
  Activity: Toxic
Rattus norvegicus [23]
  inhibition (INH): Non-Toxic
Cannabinoid receptor 2 [24]
  Emax: 106%
Cannabinoid receptor 2 [25]
  EC50: 0.0076 µM
Cannabinoid receptor 1
  EC50: 10 to 30 µM
Rattus norvegicus [26]
  Activity: inactive
[27]
  half-life: > 1 h
Cytochrome P450 1A2
  IC50: > 50 µM
[28]
  Activity: 106%
Rattus norvegicus [29]
  Activity: Non-Toxic
Cytochrome P450 3A4
  IC50: > 50 µM
[30]
  half-life: > 1 h
[31]
  solubility thermodynamic: 2 mg/mL (≈ 5.6 mM)
Cytochrome P450 2C9
  IC50: > 50 µM

## CN1CC[C@]23c4c5ccc(O)c4O[C@H]2[C@@H](O)C=C[C@H]3[C@H]1C5 [MORPHINE]
Rattus norvegicus [32]
  Activity: Toxic
Rattus norvegicus [33]
  Activity: Active

From ChEMBL document CHEMBL4138258 (ACS Med Chem Lett, 2017)
